Measured values as given in ChEMBL document CHEMBL4145607, “Tamarixetin Exhibits Anti-inflammatory Activity and Prevents Bacterial Sepsis by Increasing IL-10 Production” (J Nat Prod, 2018).
Activity calls are given as the source filed them. The calls are words filed in the database; no cut-off is given here.

Columns and labels:
Mus musculus [1] = assay: Antiinflammatory activity in Balb/c mouse model of LPS-induced endotoxemia assessed as reduction in serum blood urea nitrogen level at 1 mg/kg, ip pretreated for 1 hr followed by LPS-challenge measured after 12 hrs by ELISA; format: functional, organism-based
Summary of the method: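 In BALB/c mice, 1 mg·kg−1 i.p. was given 1 h before LPS 10 mg·kg−1 i.p. After 12 h, serum AST, ALT and BUN were measured by ELISA. Means ± SEM.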

BMDC [2] = assay: Increase in microRNA187 expression in LPS-induced C57BL/6 mouse BMDC at 25 uM pretreated for 30 mins followed by LPS-challenge measured after 6 hrs by qRT-PCR analysis; format: functional, cell-based
Summary of the method: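 Total RNA was extracted from BMDCs with TRIzol and reverse transcribed. miR-146a, miR-155 and miR-187 were quantified by real-time qPCR with gene-specific primers.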

BMDC [3] = assay: Inhibition of LPS-induced immune response in C57BL/6 mouse BMDC assessed as reduction in TNFalpha secretion up to 25 uM pretreated for 30 mins followed by LPS-challenge measured after 6 hrs by ELISA; format: functional, cell-based
Summary of the method: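 Mouse BMDCs (female C57BL/6 bone marrow, GM-CSF-derived, ≥90% CD11c+ on day 7) pretreated 30 min with graded compound concentrations, then stimulated with LPS 50 ng/mL for 6 h. Supernatant TNF-α, IL-6, IL-10 and IL-12p70 quantified by sandwich ELISA. Mean ± SEM vs LPS-only cells; experiments repeated at least three times.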

Mus musculus [4] = assay: Antiseptic activity in Balb/c mouse model of Escherichia coli K1 infection-induced sepsis assessed as reduction in bacterial count in lungs at 1 mg/kg, ip pretreated for 1 hr followed by Escherichia coli K1 infection measured after 12 hrs; format: functional, organism-based
Summary of the method: (§1)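 Pretreatment was 1 mg·kg−1 i.p. 1 h before i.p. E. coli K1 (1 × 10^6 CFU per mouse) in BALB/c mice. At 12 h, lungs, liver and kidneys were homogenized in PBS and diluted 1:1000. 10 μL was plated on LB agar, incubated 24 h at 37 °C, and colonies counted.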

BMDC [5] = assay: Inhibition of Escherichia coli K1 infection-induced immune response in C57BL/6 mouse BMDC assessed as reduction in IL-6 secretion at 25 uM pretreated for 30 mins followed by Escherichia coli K1 infection for 6 hrs by ELISA; format: functional, cell-based
Summary of the method: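 BMDCs from C57BL/6 mice were given 25 μM compound and E. coli K1, […]. Timing was: compound 30 min before a 6 h infection; cotreatment for 6 h; or compound for 30–120 min with 6 h infection. Supernatant cytokines (TNF-α, IL-6, IL-10, IL-12p70) were measured by ELISA. At least three experiments in triplicate.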

Mus musculus [6] = assay: Antiseptic activity in Balb/c mouse model of Escherichia coli K1 infection-induced sepsis assessed as increase in survival rate at 1 mg/kg, ip pretreated for 1 hr followed by Escherichia coli K1 infection measured over 72 hrs relative to control; format: functional
Summary of the method: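 BALB/c mice dosed i.p. 1 h before i.p. E. coli K1 strain RS218 (O18:K1:H7) challenge, 1 × 10^7 CFU per mouse, diluted in LB broth; n = 10; survival monitored over 72 h.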

BMDC [7] = assay: Inhibition of Escherichia coli DH5alpha infection-induced immune response in C57BL/6 mouse BMDC assessed as reduction in IL-6 secretion at 25 uM pretreated for 60 to 120 mins followed by Escherichia coli DH5alpha infection for 6 hrs by ELISA; format: functional, cell-based
Summary of the method: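 C57BL/6 BMDCs received 25 μM compound and E. coli DH5α, 3 × 10^6 CFU·mL−1. Schedules were: compound 30 min before a 6 h infection; co-addition for 6 h; or compound for 30, 60, 90 or 120 min plus 6 h infection. Supernatant TNF-α, IL-6, IL-10 and IL-12p70 were measured by ELISA. At least three experiments in triplicate.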

[8] = molecular target: T1, Toll-like receptor 4 (Mus musculus) (UniProt Q9QUK6); assay: Inhibition of LPS-induced TLR4 activation in C57BL/6 mouse BMDC assessed as reduction in JNK1 phosphorylation at 25 uM pretreated for 30 mins followed by LPS-challenge measured after 15 to 90 mins by Western blot analysis; format: cell-based
T1 sequence (whole entry): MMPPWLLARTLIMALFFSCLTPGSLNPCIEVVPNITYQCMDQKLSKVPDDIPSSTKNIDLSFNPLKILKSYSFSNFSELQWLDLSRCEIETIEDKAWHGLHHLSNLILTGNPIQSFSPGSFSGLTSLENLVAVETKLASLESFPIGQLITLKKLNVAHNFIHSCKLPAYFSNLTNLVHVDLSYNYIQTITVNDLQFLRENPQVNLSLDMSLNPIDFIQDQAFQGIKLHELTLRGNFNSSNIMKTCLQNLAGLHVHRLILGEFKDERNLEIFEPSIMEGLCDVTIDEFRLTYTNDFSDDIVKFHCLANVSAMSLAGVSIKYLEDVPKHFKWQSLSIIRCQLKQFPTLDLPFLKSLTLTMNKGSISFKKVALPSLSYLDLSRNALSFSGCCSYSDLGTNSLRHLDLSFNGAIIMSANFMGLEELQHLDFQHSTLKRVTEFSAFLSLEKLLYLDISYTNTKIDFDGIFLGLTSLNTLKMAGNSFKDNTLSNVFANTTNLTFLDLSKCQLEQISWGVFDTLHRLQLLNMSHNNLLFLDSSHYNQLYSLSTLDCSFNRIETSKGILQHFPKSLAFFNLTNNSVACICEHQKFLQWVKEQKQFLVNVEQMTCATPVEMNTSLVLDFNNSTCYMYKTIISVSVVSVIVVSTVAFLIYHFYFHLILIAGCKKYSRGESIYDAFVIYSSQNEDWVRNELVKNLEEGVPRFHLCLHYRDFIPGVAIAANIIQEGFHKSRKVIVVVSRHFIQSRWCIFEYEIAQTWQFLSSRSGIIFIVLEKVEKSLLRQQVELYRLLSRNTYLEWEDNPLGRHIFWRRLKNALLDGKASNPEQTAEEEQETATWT
Summary of the method: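 BMDCs were pretreated 30 min with 25 μM compound, then stimulated with LPS 50 ng·mL−1 for the indicated times. Lysates (25 μg protein) were run on 10% SDS-PAGE and immunoblotted for phospho/total ERK, JNK, p38 and Akt, plus COX-2, IκBα and α-tubulin, with ECL detection. Representative of three experiments.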

[9] = molecular target: Mitogen-activated protein kinase 8 (Homo sapiens) (UniProt P45983); assay: Binding affinity to human C-terminal His6-tagged JNK1alpha1 (1 to 364 residues) expressed in Escherichia coli by tryptophan fluorescence quenching assay
Summary of the method: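 C-terminally His6-tagged human JNK1 (10 μM) was titrated with compound (0–100 μM; final protein:inhibitor 1:10) in 50 mM sodium phosphate, 100 mM NaCl, pH 8.0, at 25 °C. Tryptophan emission was recorded at 290–600 nm with excitation at 290 nm.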

Mus musculus [10] = assay: Antiseptic activity in Balb/c mouse model of Escherichia coli K1 infection-induced sepsis assessed as reduction in bacterial count in kidneys at 1 mg/kg, ip pretreated for 1 hr followed by Escherichia coli K1 infection measured after 12 hrs; format: functional, organism-based; summary of the method: as §1

Sequence of Mitogen-activated protein kinase 8 (Homo sapiens) (P45983 whole entry, the tested form may be a part): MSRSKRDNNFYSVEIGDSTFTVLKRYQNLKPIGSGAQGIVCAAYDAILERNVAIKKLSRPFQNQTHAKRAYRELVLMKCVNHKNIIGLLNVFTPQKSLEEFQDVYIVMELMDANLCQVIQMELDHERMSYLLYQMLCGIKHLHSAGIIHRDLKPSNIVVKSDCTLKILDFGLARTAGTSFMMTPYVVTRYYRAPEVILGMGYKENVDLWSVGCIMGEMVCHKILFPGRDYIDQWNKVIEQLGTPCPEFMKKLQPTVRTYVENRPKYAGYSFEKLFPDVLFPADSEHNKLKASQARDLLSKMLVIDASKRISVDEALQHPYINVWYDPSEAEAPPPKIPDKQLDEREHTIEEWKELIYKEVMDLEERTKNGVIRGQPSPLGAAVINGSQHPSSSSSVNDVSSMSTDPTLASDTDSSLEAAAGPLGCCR

## COc1ccc(-c2oc3cc(O)cc(O)c3c(=O)c2O)cc1O [TAMARIXETIN]
Mus musculus [1]
  Activity: Active
BMDC [2]
  Activity: Active
BMDC [3]
  inhibition: Active
Mus musculus [4]
  Activity: Active
BMDC [5]
  inhibition: Active
Mus musculus [6]
  Activity: 80%
BMDC [7]
  inhibition: inactive
[8]
  inhibition: Active
[9]
  K: 4.9 ×10⁵ /M
Mus musculus [10]
  Activity: Active
